Screening results (PubChem BioAssay)
In the library only some 2.6% were active in any assay of this set; here they are far more common.
OX1R antag-1: antagonists of human orexin 1 receptor (OX1R) | Orexin/Hypocretin receptor type 1 (Homo sapiens), O43613 | OX1R-expressing cells, FRET antagonist read-out | inhibition, % at 6.6 µM | actives 1.8% (n = 330,000) | AID 485270, 2010; in the data active means inhibition mostly above about 38%, no sharp cut-off; inactive means mostly below about 40%;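 further: 0% = agonist challenge alone and 100% = reference antagonist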
Target sequence (O43613 whole entry, looked up): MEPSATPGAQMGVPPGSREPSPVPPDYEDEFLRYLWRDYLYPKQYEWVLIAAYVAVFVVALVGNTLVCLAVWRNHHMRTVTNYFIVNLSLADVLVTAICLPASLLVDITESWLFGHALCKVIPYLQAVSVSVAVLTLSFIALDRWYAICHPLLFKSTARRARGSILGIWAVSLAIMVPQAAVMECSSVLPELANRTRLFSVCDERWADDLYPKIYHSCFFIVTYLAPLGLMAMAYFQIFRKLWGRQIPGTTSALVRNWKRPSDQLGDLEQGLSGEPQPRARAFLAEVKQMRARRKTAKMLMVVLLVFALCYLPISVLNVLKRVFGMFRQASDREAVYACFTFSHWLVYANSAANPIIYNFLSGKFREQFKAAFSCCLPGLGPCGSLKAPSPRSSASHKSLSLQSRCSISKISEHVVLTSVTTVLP
OXTR potentiate: human OXTR potentiators, primary screen, fluorescence, CHO-OTR cells, Fluo-8 calcium. actives 0.061% (n = 320,000). activation, % at 3 µM. Oxytocin receptor (Homo sapiens), P30559. Fluo-8 calcium fluorescence, potentiator mode; 0% = oxytocin EC15, 100% = EC100;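 active means activation above that plate's cutoff, the mean activation of tested compounds plus 3 SD, cut at about 6.6% in these data, passing the limit was not always enough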;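 further: 100% uses oxytocin at 75 nM as the full agonist control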
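test system = CHO-OTR cells, human receptor | compound = single-point 3.0 µM | schedule = 6 min compound pre-incubation at room temperature, 100 s kinetic read | signal = Fluo-8 no-wash calcium dye fluorescence, excitation 470-495 nm, emission 515-575 nm | repeats = single well per compound, singlicate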
OXTR agonist: human OXTR agonists, primary screen, fluorescence, CHO-OTR cells, Fluo-8 calcium; Fluo-8 calcium fluorescence; normalized: DMSO 0%, oxytocin 100%; activation, % at 3 µM; actives 0.32% (n = 320,000);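 active means activation above the mean of all tested compounds plus 3 SD, cutoff set per screening run, cut at about 20% in these data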;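 further: peak over basal fluorescence ratio from a 100 s FLIPR kinetic read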
OX1R antag-2: OX1R (HCRTR1) antagonists, primary screen, fluorescence, CHO/OX1R cells, Fluo-8 calcium, orexin A | Orexin/Hypocretin receptor type 1 (Homo sapiens), O43613 | Fluo-8 calcium fluorescence | inhibition, % at 5 µM | actives 0.43% (n = 330,000) | AID 434989, 2010;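 active means inhibition above its plate's threshold, mean inhibition of all tested compounds on the plate plus 3 SD, cut at about 37% in these data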;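 further: 0% = orexin A challenge wells and 100% = SB-334867-A antagonist wells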
CHO parental Ca: ATP-evoked calcium signal inhibitors, parental CHO, primary screen, counter-screen for OX1R antagonist project, cell-based, fluorescence, Fluo-8 calcium dye | parental CHO-K1, ATP-induced calcium, Fluo-8 fluorescence | inhibition, % at 5.6 µM | actives 0.63% (n = 330,000);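 active means inhibition above that plate's mean sample inhibition plus 3 SD, cut at about 26% in these data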;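 further: 0% = ATP-challenged DMSO wells and 100% = DMSO wells without ATP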
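Assay system – parental CHO cells · Reagent – ATP stimulus · Detection – intracellular calcium via Fluo-8 no-wash fluorescent dye · Evaluation – percent inhibition of ATP-evoked calcium rise, normalized to controls · Controls – ATP wells versus no-ATP DMSO wells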
V1aR counter: agonists of human V1a receptor, primary screen, counter-screen for OXTR agonist project, fluorescence, CHO-V1R cells | Fluo-8 calcium fluorescence, agonist mode; 0% DMSO, 100% 3 nM vasopressin | Vasopressin V1a receptor (Homo sapiens), P37288 | actives 0.25% (n = 320,000) | activation, % at 3 µM;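 active means activation above the mean activation of all tested compounds plus 3 SD, per screening run, cut at about 20% in these data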;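 further: signal is peak over basal fluorescence ratio across a 100 second FLIPR read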
* marks the source's active call; other numbers are inactive results; / = no result shown.

SMILES	OX1R antag-1	OXTR potentiate	OXTR agonist	OX1R antag-2	CHO parental Ca	V1aR counter
COc1ccc(C(=O)O)cc1S(=O)(=O)Nc1ccccc1C(=O)NCc1ccc2c(c1)OCO2	4	6	0	-5	-7	2
Cc1ccc(OCC(=O)NNC(=O)c2cc3ccccc3o2)cc1C	6	-12	-1	-5	49*	0
COc1cccc(NC(=O)c2ccc3c(c2)OCO3)c1	30	3	2	-6	-12	1
Cc1ccc(C(C)C)c(OCC(=O)NS(=O)(=O)c2ccc(Cl)cc2)c1	59*	-8	-1	-7	-13	-1
CC(OC(=O)c1ccc2c(c1)S(=O)(=O)c1ccccc1C2=O)C(N)=O (centres undefined)	71*	-9	1	0	-5	1
CC(=O)Nc1ccc(C(=O)OCC(=O)NCc2cccs2)cc1	13	-3	1	-21	-2	-1
O=C(Nc1ccnn1C1CCN(Cc2cccc(F)c2F)CC1)C1CCCC1	10	-8	0	-25	-21	1
Cc1sc2ncnc(N3CCN(S(=O)(=O)c4ccc(C(C)(C)C)cc4)CC3)c2c1C	11	-10	4	37	51*	4
Cc1ccc(OCCCC(=O)N(C)CC(=O)Nc2ccccc2Br)cc1	12	-6	-2	-17	-21	1
NC(=O)COC(=O)c1ccc2c(c1)S(=O)(=O)c1ccccc1C2=O	64*	1	0	-11	-8	1
O=C(Nc1ccccc1C(=O)N1CCOCC1)c1ccc([N+](=O)[O-])cc1	47*	-5	0	-14	-9	0
COCCNC(=O)C(c1ccc(F)cc1)N(Cc1ccccc1)C(=O)CCC(=O)Nc1ccccn1 (centres undefined)	70*	-4	2	10	-25	2
CCn1c2ccccc2c2cc(NC(=O)c3cccc([N+](=O)[O-])c3)ccc21	76*	-2	-1	17	-6	1
O=C(COC(=O)CNC(=O)c1ccc(Cl)c([N+](=O)[O-])c1)NC(=O)c1ccccc1	51*	-7	1	-8	-2	2
COc1c2ccoc2c(OC[C@@H](O)C(C)(C)OC)c2oc(=O)ccc12	11	-5	-1	-5	-7	1
O=C1Cc2cc(S(=O)(=O)NCc3ccc(F)cc3)ccc2N1	7	-6	1	3	-19	0
O=C1/C(=C\c2c(NCCOCCO)nc3ccccn3c2=O)SC(=S)N1Cc1ccco1	-6	-27	40*	37	34*	56*
CC[n+]1c(/C=C/N(C)c2ccccc2)oc2ccc(Cl)cc21	6	2	1	-4	-5	6
Cc1ccc2[nH]c(=O)c(CN(Cc3cccnc3)Cc3nnnn3CC3CCCO3)cc2c1 (centres undefined)	10	-4	0	-4	-11	0
CCn1c(C)csc1=NC(=O)c1ccccc1	76*	-8	-1	-6	-3	0
O=C(Nc1cc(C(F)(F)F)ccc1-n1cncn1)c1ccc(F)cc1Cl	6	-2	-2	-7	-7	-1
Cc1ccc(OCC(=O)N(Cc2ccco2)c2c(N)n(Cc3ccccc3)c(=O)[nH]c2=O)cc1C	8	-4	0	-30	-14	0
CCN1/C(=C/c2ccc3cc(C)ccc3[n+]2CC)Sc2ccc3sccc3c21	27	-4	5	29	48*	7
CCOCCCNc1nc2c(C)cccn2c(=O)c1/C=C1\SC(=S)N(C(C)CC)C1=O (centres undefined)	0	-13	13	45*	26	6
Cc1ccc(S(=O)(=O)N2CCCCC2)cc1NC(=O)CSc1nnc(C2CC2)n1C	1	-2	0	-23	-7	2
SMILES	OX1R antag-1	OXTR potentiate	OXTR agonist	OX1R antag-2	CHO parental Ca	V1aR counter
CCCN1C(=O)C(=O)c2cc(Cl)ccc21	49*	4	-1	3	-11	0
COc1cc(SC#N)ccc1N=Cc1c(C)[nH]n(-c2ccc(C)c(C)c2)c1=O	-3	-15	-1	96*	96*	1
O=C(NN=C1c2ccccc2-c2ccccc21)c1ccccc1Br	49*	-2	-1	24	-20	-1
COC(=O)[C@@]1(Cc2ccc(F)cc2)[C@H]2c3cc(C(=O)N4CCCC4)n(CCCNc4ncc(C(F)(F)F)cc4Cl)c3C[C@H]2CN1C(=O)c1ccccc1	19	-5	0	-23	-27	0
Cc1cc(C)n2nc(/C(C#N)=C/c3ccccn3)c(C#N)c2n1	28	-4	-1	-9	43*	1
COc1ccc(S(=O)(=O)N2CCOC2CNC(=O)C(=O)NCCc2ccc(S(N)(=O)=O)cc2)cc1 (centres undefined)	5	0	0	-18	72*	0
CC(=O)c1sc(Nc2ccccn2)nc1C	73*	2	-2	7	-4	4
CCOC(=O)C1=C(C)N2C(=C(C#N)[C@@H]1c1ccc(C(=O)OC)cc1)SC[C@@]2(O)C(C)(C)C	53*	-21	-3	17	0	0
COc1ccccc1NS(=O)(=O)c1cc([N+](=O)[O-])ccc1N/N=C/c1c(C)[nH]c2ccccc12	15	-9	17	46*	41*	15
Cc1ccc(NC(=O)Cn2c([N+](=O)[O-])cnc2C)cc1Cl	-10	-5	1	-12	-8	2
CCn1cnc2cc(NCc3ccc(OC)cc3)ccc21	7	-3	4	-1	-5	2
Cc1cc(C)nc(/N=C(\N)Nc2cccc(OCc3ccccc3)c2)n1	9	-10	46*	73*	40*	50*
COc1cc(/C=C2/SC(=S)N(Cc3ccccc3)C2=O)cc(Cl)c1O	-12	-23	70*	95*	67*	65*
Cc1ccc2c(c1)N(CC(=O)NCCC1=CCCCC1)C(=O)c1cccnc1O2	14	-6	-2	-22	-8	2
CC(C)(Oc1ccc(Cl)cc1)C(=O)NCC1CCCO1 (centres undefined)	14	-9	-1	-20	11	-1
Cc1ccc(Cn2ccc(O)c(Cc3ccccc3)c2=O)cc1	8	-13	1	-22	-21	1
O=C(C#Cc1ccccc1)c1cccc([N+](=O)[O-])c1	17	2	-2	13	36*	-1
